Converted amounts (≈) assume the structure as drawn.
Columns and labels:
[1] = WHO-TDR: Cytotoxicity; type: toxicity, cell-based; settings: human, MRC5 cells
Plasmodium falciparum K1 = assay: WHO-TDR: Malaria; type: functional, organism-based, Homo sapiens; settings: Erythrocyte
In short: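 A diverse library of 10,000 compounds from Life Chemicals, filtered for drug-likeness and reactive groups, was screened against the intra-erythrocytic Plasmodium falciparum K1 strain in human red blood cells. Previously published standard procedures were followed, with a reference drug as positive control. Antiplasmodial potency is given as IC50.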

Trypanosoma cruzi = assay: WHO-TDR: Chagas disease; type: functional, organism-based, Homo sapiens; settings: MRC5
In short: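 Intracellular amastigotes of the Trypanosoma cruzi Tulahuen CL2 beta-galactosidase strain, grown in MRC-5SV2 human lung fibroblast host cells, were tested in a whole-organism screen. The compounds came from a 10,000-member diverse Life Chemicals library that had been filtered for drug-likeness and reactive groups. Previously published standard procedures were followed, with a reference drug as positive control, and potency is reported as IC50.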

[2] = system: Trypanosoma brucei brucei; assay: WHO-TDR: Human African Trypanosomiasis (HAT); type: functional, organism-based; settings: Squib-427
In short: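 A diverse library of 10,000 compounds from Life Chemicals, filtered for drug-likeness and reactive groups, was screened against bloodstream forms of Trypanosoma brucei Squib 427 strain in a whole-organism assay. Previously published standard procedures were followed, with reference drugs serving as positive controls. Antiparasitic potency is given as IC50.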

Leishmania infantum = assay: WHO-TDR: Leishmaniasis; type: functional, organism-based, Mus musculus; settings: Macrophage
In short: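 A diverse library of 10,000 compounds from Life Chemicals, filtered for drug-likeness and reactive groups, was screened against whole organisms. The targets were intracellular amastigotes of Leishmania infantum MHOM/MA(BE)/67 growing in murine peritoneal macrophages. Previously published standard procedures were followed, with a reference drug as positive control. Antiparasitic potency is given as IC50.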

Schistosoma mansoni = assay: WHO-TDR: Schistosomiasis; type: functional; design: concentration or dose not given beside the values
In short: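 Activity appears as percent inhibition and as IC50. The underlying screen tested a diverse library of 10,000 compounds, supplied by Life Chemicals, on whole larval and/or adult worms of the Puerto Rican strain of Schistosoma mansoni.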

Onchocerca ochengi = assay: WHO-TDR: Onchocerciasis; type: functional; design: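 at 12.5 µM on microfilariae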
In short: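 Following previously published standard procedures, with reference drugs as positive controls, a diverse Life Chemicals library was tested on whole Onchocerca ochengi or Onchocerca lienalis microfilariae. The library held 10,000 compounds filtered for drug-likeness and reactive groups. Activity is recorded both as percent inhibition and as IC50.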

Brugia malayi = assay: WHO-TDR: Lymphatic Filariasis; type: functional; design: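 tested at 10 µM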
In short: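 Following previously published standard procedures, compounds were tested on whole Brugia malayi microfilariae, with reference drugs as positive controls. They came from a diverse Life Chemicals collection of 10,000 compounds filtered for drug-likeness and reactive groups. Results appear as percent inhibition and as IC50.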

| Compound | IC50 [1] [µg/mL] | IC50 (Plasmodium falciparum K1) [µg/mL] | IC50 (Trypanosoma cruzi) [µg/mL] | IC50 [2] [µg/mL] | IC50 (Leishmania infantum) [µg/mL] | % Inhibition (Schistosoma mansoni) [%] | % Inhibition (Onchocerca ochengi) [%] | % Inhibition (Brugia malayi) [%] |
| --- | --- | --- | --- | --- | --- | --- | --- | --- |
| O=C(CCn1cnc2c(cnn2-c2ccccc2)c1=O)Nc1nccs1 | > 11 | > 11 | > 11 | > 11 | 3.56 (≈ 9.71 µM) | 100 | 0 | 20 |
| O=S(=O)(NCC(c1cccs1)N1CCOCC1)c1ccc(Cl)s1 (stereo unspecified) | > 11.8 | > 11.8 | > 11.8 | > 11.8 | > 11.8 | 0 | 100 | 0 |
| O=C(CCSc1ccccc1)NCCOc1ccc2nnc(-c3ccc(F)cc3)n2n1 | > 13.1 | > 13.1 | > 13.1 | > 13.1 | 0.425 (≈ 0.971 µM) | 41.7 | 0 | 33.33 |
| O=C(NCCNC(=O)c1cccc(Cl)c1)c1ccc(NC(=O)c2ccc(F)cc2)cc1 | > 13.2 | > 13.2 | > 13.2 | > 13.2 | 0.427 (≈ 0.971 µM) | 0 | 0 | 0 |
| COc1ccc(S(=O)(=O)N2CCN(c3ccc(-c4ccncc4)nn3)CC2)c(OC)c1 | > 13.2 | 2.48 (≈ 5.62 µM) | 5.69 (≈ 12.9 µM) | > 13.2 | 0.429 (≈ 0.972 µM) | 0 | 0 | 33.33 |
| Cc1ccc(-c2ccc(=O)n(CCCNS(=O)(=O)c3ccc(Cl)s3)n2)cc1 | 5.29 (≈ 12.5 µM) | > 12.7 | > 12.7 | > 12.7 | > 12.7 | 0 | 100 | 0 |
| COc1ccc(C)cc1S(=O)(=O)NCCNc1ccc(Nc2cccc(C)n2)nn1 | > 12.9 | 3.4 (≈ 7.95 µM) | > 12.9 | 5.42 (≈ 12.7 µM) | > 12.9 | 0 | 100 | 0 |
| O=C(Nc1nnc(-c2ccc(Br)s2)o1)c1ccno1 | > 10.2 | > 10.2 | > 10.2 | > 10.2 | 0.331 (≈ 0.97 µM) | 16.7 | 0 | 0 |
| CSc1ccc2nc(N(Cc3cccnc3)C(=O)c3ccc(C(C)(C)C)cc3)sc2c1 | 7.16 (≈ 16 µM) | 0.145 (≈ 0.324 µM) | 0.556 (≈ 1.24 µM) | > 13.4 | > 13.4 | 0 | 25 | 0 |
| CCCc1nnc(NC(=O)CSc2ccc(NC(=O)c3cccs3)nn2)s1 | > 12.6 | > 12.6 | > 12.6 | > 12.6 | 0.408 (≈ 0.97 µM) | 0 | 0 | 0 |
| CCOC(=O)Cn1/c(=N\C(=O)CCCS(=O)(=O)Cc2ccccc2)sc2cc(F)ccc21 | > 14.4 | > 14.4 | > 14.4 | > 14.4 | > 14.4 | 0 | 100 | 0 |
| CCOC(=O)c1ccccc1NC(=O)CSc1ncc(CO)n1Cc1ccc(OC)cc1 | > 13.7 | > 13.7 | > 13.7 | > 13.7 | > 13.7 | 0 | 100 | 25 |
| COc1ccc(S(=O)(=O)N2CCN(c3ccc(Nc4ccccn4)nn3)CC2)cc1 | > 12.8 | > 12.8 | > 12.8 | > 12.8 | 0.414 (≈ 0.971 µM) | 16.7 | 0 | 0 |
| NC(=O)CSc1nc(-c2ccccc2)c(NC(=O)c2cc3ccccc3o2)s1 | > 12.3 | > 12.3 | > 12.3 | > 12.3 | > 12.3 | 25 | 100 | 33.33 |
| CC(=O)c1sc(NC(=O)C2CCCCN2S(C)(=O)=O)nc1-c1ccccc1 (stereo unspecified) | > 12.2 | > 12.2 | 4.06 (≈ 9.97 µM) | 3.12 (≈ 7.67 µM) | > 12.2 | 0 | 100 | 0 |
| CS(=O)(=O)N1CCN(c2ccc(-c3ccccn3)nn2)CC1 | > 9.58 | > 9.58 | 0.22 (≈ 0.689 µM) | > 9.58 | > 9.58 | 0 | 0 | 0 |
| Cc1cc(C(=O)Nc2nnc(-c3ccco3)o2)on1 | > 7.81 | > 7.81 | > 7.81 | > 7.81 | > 7.81 | 25 | 100 | 20 |
| O=C(c1ccc(F)c(F)c1)N1CCN(c2nccn2-c2cccc(Cl)c2)CC1 | > 13.2 | > 13.2 | 11.4 (≈ 28.2 µM) | 3.83 (≈ 9.51 µM) | 4.27 (≈ 10.6 µM) | 0 | 100 | 0 |
| Cc1cccc(Nc2ccc(NCCNS(=O)(=O)c3ccc(F)cc3)nn2)n1 | > 12.1 | 0.582 (≈ 1.45 µM) | > 12.1 | 4.06 (≈ 10.1 µM) | > 12.1 | 0 | 100 | 50 |
| O=S(=O)(CCCOc1ccc(F)cc1)NCCCc1ccccc1 | 10.5 (≈ 30 µM) | > 10.5 | > 10.5 | > 10.5 | > 10.5 | 0 | 100 | 0 |
| Cc1n[nH]c(C)c1CCc1nc(-c2ccc(Cl)cc2)no1 | > 9.08 | 1.14 (≈ 3.78 µM) | 1.8 (≈ 5.96 µM) | 2.13 (≈ 7.03 µM) | > 9.08 | 0 | 100 | 0 |
| Cc1ccnc(Nc2ccc(N3CCN(C(=O)Nc4cccc(F)c4)CC3)nn2)c1 | > 12.2 | > 12.2 | > 12.2 | 5.79 (≈ 14.2 µM) | > 12.2 | 0 | 100 | 75 |

From ChEMBL document CHEMBL2093137, “WHO-TDR NTD Screening”
